Results as given in ChEMBL document CHEMBL4428023, “1,4-Dihydropyridines Active on the SIRT1/AMPK Pathway Ameliorate Skin Repair and Mitochondrial Function and Exhibit Inhibition of Proliferation in Cancer Cells” (J Med Chem, 2016).
The source made the active and inactive calls. The rule behind the calls is not given here.

Columns and labels:
C2C12 = test: Activation of AMPK/SIRT1 in mouse C2C12 cells assessed as increase in mitochondrial density at 30 uM after 16 hrs by Mitotracker Green staining-based confocal microscopy; type: cell-based
How it was run: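 Murine C2C12 myoblasts plated on coverslips and grown overnight at 37 °C, 5% CO2. Then switched to serum-free HBSS, pH 7.4, and treated 16 h at 30 µM, alone or with 5 µM compound C or EX-527. Mitotracker Green (200 nM final) added for the last 30 min. Cells fixed in 4% paraformaldehyde, permeabilized and imaged by confocal microscopy, with settings fixed on untreated cells. Plate fluorescence also quantified.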

[1] = Antiproliferative activity against human SAN cells assessed as cell viability after 72 hrs by MTT assay; type: functional, cell-based
How it was run: (§1)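 Cells grown in RPMI with 10% fetal calf serum and penicillin, seeded in sextuplicate at 3 × 10^3 cells/well. After 24 h, cells were exposed 72 h to 5–200 µM. Viability was measured by MTT and expressed as treated/untreated × 100. IC50 was calculated from three independent experiments, reported as mean ± SD.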

Mus musculus = test: Wound healing activity in CD1 mouse assessed as decrease in epithelial gap at 1 uM administered topically on wound everyday for 14 days by biopsy punch assay; type: functional, organism-based
How it was run: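 Male CD1 mice, 8 weeks old, anaesthetized i.p. with medetomidine 1 mg/kg plus ketamine 75 mg/kg, then biopsy-punch wounded. Compound (1 µM) in 20 µL saline applied directly to the wound daily for 14 days; solvent-treated group as control. Epithelial gap and % wound closure followed over time.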

Cavia porcellus = species: Cavia porcellus; test: Potency index, ratio of potency for test compound to potency for nifedipine for inhibition of calcium channel in guinea pig ileum longitudinal smooth muscle assessed as inhibition of calcium-induced contraction; type: tissue-based
HT-29 = test: Antiproliferative activity against human HT-29 cells assessed as cell viability after 72 hrs by MTT assay; type: functional, cell-based; settings: HT-29, 72 h; how it was run: as §1
HEY = test: Antiproliferative activity against human HEY cells assessed as cell viability after 72 hrs by MTT assay; type: functional, cell-based; how it was run: as §1
LoVo = test: Antiproliferative activity against human LoVo cells assessed as cell viability after 72 hrs by MTT assay; type: functional, cell-based; how it was run: as §1
HaCaT = test: Activation of AMPK/SIRT1 in human HaCaT cells assessed as nitric oxide production at 10 uM incubated for 1 hr in presence of EX-527 by DAF-2D staining-based fluorescence assay; type: cell-based
How it was run: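 HaCaT cells in DMEM with 10% FBS. DHP (10 µM) given for 1 h alone or together with 10 µM AMPK inhibitor compound C or 10 µM SIRT1 inhibitor EX-527. Intracellular NO read by flow cytometry after loading with 5 µM DAF-2D in medium (ex 485/em 538 nm). Expressed as % DAF-positive cells versus DMSO.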

[2] = target: T1, NAD-dependent protein deacetylase sirtuin-1 (Homo sapiens) (UniProt Q96EB6); test: Activation of SIRT1 in human HaCaT cells assessed as H4K16 deacetylation at 1 uM after 1 hr by Western blotting method; type: cell-based
T1 sequence (whole entry): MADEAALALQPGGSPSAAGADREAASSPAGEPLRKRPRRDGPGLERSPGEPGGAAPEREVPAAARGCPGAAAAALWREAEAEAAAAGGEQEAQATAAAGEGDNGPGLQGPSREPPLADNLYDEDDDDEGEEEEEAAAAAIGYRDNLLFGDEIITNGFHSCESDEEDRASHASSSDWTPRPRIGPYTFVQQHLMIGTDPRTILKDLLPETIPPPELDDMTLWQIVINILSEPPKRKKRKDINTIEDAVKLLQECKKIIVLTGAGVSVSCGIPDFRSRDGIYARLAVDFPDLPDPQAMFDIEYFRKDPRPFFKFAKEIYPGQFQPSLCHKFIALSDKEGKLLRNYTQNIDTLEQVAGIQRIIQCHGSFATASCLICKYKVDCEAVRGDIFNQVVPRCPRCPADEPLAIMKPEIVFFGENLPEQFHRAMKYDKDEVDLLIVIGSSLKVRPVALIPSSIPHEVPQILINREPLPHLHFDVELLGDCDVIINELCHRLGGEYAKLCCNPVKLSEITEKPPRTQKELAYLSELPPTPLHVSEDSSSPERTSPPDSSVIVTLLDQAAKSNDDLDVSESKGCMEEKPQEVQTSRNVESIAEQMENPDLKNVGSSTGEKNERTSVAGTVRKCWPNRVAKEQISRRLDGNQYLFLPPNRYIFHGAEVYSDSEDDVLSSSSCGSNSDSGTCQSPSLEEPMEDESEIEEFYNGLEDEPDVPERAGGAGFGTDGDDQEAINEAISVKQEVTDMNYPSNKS
How it was run: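 HaCaT cells treated 1 h at 1 µM, DMSO as solvent control. Cells lysed in Laemmli buffer and immunoblotted for acetyl-H4K16 (1:1000), with total histone H4 as loading control. Bands quantified by densitometry. At least three independent experiments.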

In the case of `CCOC(=O)C1=CN(C(=O)c2ccccc2)C=C(C(=O)OCC)C1c1ccccc1`, the Activity (C2C12) is reported as “Active”, the IC50 [1] is reported as 161 µM and the Activity (Mus musculus) is reported as “Active”. It also gave a Ratio (Cavia porcellus) of 720, an IC50 (HT-29) of 80 µM and an IC50 (HEY) of 143 µM. For the same compound, the IC50 (LoVo) was 22 µM, the Activity (HaCaT) was “inactive” and the Activity [2] was “Active”.
